Key:
Acetylcholinesterase = Acetylcholinesterase (Electrophorus electricus, UniProt O42275); experiment: Inhibition of electric eel acetylcholinesterase using acetylthiocholine iodide as substrate preincubated for 10 mins before substrate addition after 15 mins by Ellman's method
Cholinesterase = Cholinesterase (Homo sapiens, UniProt P06276); experiment: Inhibition of human BChE using butyrylthiocholine iodide as substrate preincubated for 10 mins before substrate addition after 15 mins by Ellman's method
Chain of Cholinesterase (P06276 whole entry): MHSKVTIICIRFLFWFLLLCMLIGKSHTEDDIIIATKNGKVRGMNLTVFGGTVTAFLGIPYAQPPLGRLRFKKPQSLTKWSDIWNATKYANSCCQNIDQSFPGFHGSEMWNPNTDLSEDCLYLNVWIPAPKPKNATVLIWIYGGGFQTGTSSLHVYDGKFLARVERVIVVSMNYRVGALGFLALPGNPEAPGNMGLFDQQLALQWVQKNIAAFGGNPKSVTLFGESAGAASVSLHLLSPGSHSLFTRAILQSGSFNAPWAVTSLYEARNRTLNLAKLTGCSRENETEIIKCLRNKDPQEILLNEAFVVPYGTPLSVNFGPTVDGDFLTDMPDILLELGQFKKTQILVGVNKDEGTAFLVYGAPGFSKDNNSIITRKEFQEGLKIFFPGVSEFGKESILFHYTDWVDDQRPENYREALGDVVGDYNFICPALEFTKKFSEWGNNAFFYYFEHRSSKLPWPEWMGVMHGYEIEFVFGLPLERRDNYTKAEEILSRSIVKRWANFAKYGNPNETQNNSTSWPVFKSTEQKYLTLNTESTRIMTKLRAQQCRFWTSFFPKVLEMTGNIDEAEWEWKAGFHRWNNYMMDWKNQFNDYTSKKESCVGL
Method in brief: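 Ellman assay in 50 mM Tris-HCl, 0.1 M NaCl, 0.02 M MgCl2, pH 8.0, with DMSO at 1% final. hBChE (3.4 U/mg) is preincubated with compound for 10 min at 25 °C. Blanks lack enzyme or substrate. IC50 from linear regression.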

[1] = molecular target: Intestinal-type alkaline phosphatase (Bos taurus, UniProt P19111); experiment: Inhibition of calf intestinal alkaline phosphatase using p-nitrophenyl phosphate as substrate preincubated for 10 mins before substrate addition after 30 mins
Chain of Intestinal-type alkaline phosphatase (P19111 whole entry): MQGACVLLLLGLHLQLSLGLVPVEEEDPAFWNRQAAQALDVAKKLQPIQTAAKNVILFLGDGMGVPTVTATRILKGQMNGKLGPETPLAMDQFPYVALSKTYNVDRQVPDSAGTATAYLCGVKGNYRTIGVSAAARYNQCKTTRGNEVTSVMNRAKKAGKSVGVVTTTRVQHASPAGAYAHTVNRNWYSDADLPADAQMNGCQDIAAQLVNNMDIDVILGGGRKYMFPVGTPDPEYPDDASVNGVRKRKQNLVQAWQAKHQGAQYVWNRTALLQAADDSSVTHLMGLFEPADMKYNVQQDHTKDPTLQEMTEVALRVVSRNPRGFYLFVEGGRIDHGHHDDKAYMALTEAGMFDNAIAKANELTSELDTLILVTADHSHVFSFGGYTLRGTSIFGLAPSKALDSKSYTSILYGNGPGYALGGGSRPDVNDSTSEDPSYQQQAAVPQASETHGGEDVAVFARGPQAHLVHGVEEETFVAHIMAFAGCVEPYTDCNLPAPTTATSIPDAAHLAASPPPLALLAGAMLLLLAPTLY

[2] = Anticancer activity against Syrian golden hamster BHK21 cells at 100 uM after 48 hrs by SRB assay; format: functional; details: Mesocricetus auratus, BHK-21, 48 h; read-out: GI
Method in brief: (§1)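 RPMI-1640 culture with 10% heat-inactivated FBS, 2 mM glutamine, 1 mM pyruvate and penicillin/streptomycin at 37 °C, 5% CO2. Cells per 96-well well: H157 10⁴, BHK-21 5×10⁴. After 24 h, monolayers were exposed to 100, 10, 1 or 0.1 µM compound for 48 h, with vincristine as standard. Cells were fixed in cold 50% TCA (4 °C, 1 h) and stained with 0.4% SRB in 1% acetic acid (30 min). Dye was dissolved in 10 mM Tris and read at A490 minus A630. Read-out was percent inhibition.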

[3] = Anticancer activity against Syrian golden hamster BHK21 cells at 10 uM after 48 hrs by SRB assay; format: functional; details: Mesocricetus auratus, BHK-21, 48 h; read-out: GI; method in brief: as §1
[4] = Anticancer activity against Syrian golden hamster BHK21 cells at 1 uM after 48 hrs by SRB assay; format: functional; details: Mesocricetus auratus, BHK-21, 48 h; read-out: GI; method in brief: as §1
[5] = Anticancer activity against Syrian golden hamster BHK21 cells at 0.1 uM after 48 hrs by SRB assay; format: functional; details: Mesocricetus auratus, BHK-21, 48 h; read-out: GI; method in brief: as §1
NCI-H157 [6] = experiment: Anticancer activity against human NCI-H157 cells at 100 uM after 48 hrs by SRB assay; format: functional; details: NCI-H157, 48 h, read-out: GI; method in brief: as §1
NCI-H157 [7] = experiment: Anticancer activity against human NCI-H157 cells at 10 uM after 48 hrs by SRB assay; format: functional; details: NCI-H157, 48 h, read-out: GI; method in brief: as §1
NCI-H157 [8] = experiment: Anticancer activity against human NCI-H157 cells at 1 uM after 48 hrs by SRB assay; format: functional; details: NCI-H157, 48 h, read-out: GI; method in brief: as §1
NCI-H157 [9] = experiment: Anticancer activity against human NCI-H157 cells at 0.1 uM after 48 hrs by SRB assay; format: functional; details: NCI-H157, 48 h, read-out: GI; method in brief: as §1
Leishmania major [10] = experiment: Antileishmanial activity against promastigote form of Leishmania major at 100 uM after 72 hrs by MTT assay; format: functional
Method in brief: (§2)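 Log-phase promastigotes grown at 25 °C in phenol-red-free D-MEM/F-12 with 10% heat-inactivated FBS, washed in PBS, seeded at 2.5×10⁶/mL (100 µL/well). Compounds in triplicate wells, 72 h at 25 °C; amphotericin B standard. MTT (5 mg/mL stock) 3 h, stopped with 50% isopropanol/10% SDS, OD570 minus 690. Percent inhibition vs control; mean ± SEM of three independent experiments.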

Leishmania major [11] = experiment: Antileishmanial activity against promastigote form of Leishmania major at 10 uM after 72 hrs by MTT assay; format: functional; method in brief: as §2
Leishmania major [12] = experiment: Antileishmanial activity against promastigote form of Leishmania major at 1 uM after 72 hrs by MTT assay; format: functional; method in brief: as §2
Leishmania major [13] = experiment: Antileishmanial activity against promastigote form of Leishmania major at 0.1 uM after 72 hrs by MTT assay; format: functional; method in brief: as §2

Chain of Acetylcholinesterase (O42275 whole entry): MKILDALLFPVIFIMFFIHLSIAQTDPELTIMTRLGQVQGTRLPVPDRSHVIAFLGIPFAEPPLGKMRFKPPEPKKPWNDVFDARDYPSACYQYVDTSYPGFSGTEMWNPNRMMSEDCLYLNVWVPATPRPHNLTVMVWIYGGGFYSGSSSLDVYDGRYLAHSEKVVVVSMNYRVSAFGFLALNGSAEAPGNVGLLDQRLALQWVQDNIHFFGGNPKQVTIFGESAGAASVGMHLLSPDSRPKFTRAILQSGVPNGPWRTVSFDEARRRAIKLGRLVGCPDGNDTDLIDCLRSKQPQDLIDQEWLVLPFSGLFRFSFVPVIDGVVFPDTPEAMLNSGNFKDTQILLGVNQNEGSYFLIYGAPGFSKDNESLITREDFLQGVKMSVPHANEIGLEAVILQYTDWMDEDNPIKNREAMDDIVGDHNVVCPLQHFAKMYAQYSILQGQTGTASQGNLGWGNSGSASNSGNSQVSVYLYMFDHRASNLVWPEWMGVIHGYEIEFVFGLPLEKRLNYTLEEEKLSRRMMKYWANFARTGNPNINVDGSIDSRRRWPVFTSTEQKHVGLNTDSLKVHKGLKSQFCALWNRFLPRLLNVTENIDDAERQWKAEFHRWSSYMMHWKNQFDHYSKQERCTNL

Compound	IC50 (Acetylcholinesterase) [µM]	IC50 (Cholinesterase) [µM]	IC50 [1] [µM]	inhibition of growth at 100 µM [2] [%]	inhibition of growth at 10 µM [3] [%]	inhibition of growth at 1 µM [4] [%]	inhibition of growth at 0.1 µM [5] [%]	inhibition of growth at 100 µM (NCI-H157 [6]) [%]	inhibition of growth at 10 µM (NCI-H157 [7]) [%]	inhibition of growth at 1 µM (NCI-H157 [8]) [%]	inhibition of growth at 0.1 µM (NCI-H157 [9]) [%]	inhibition of growth at 100 µM (Leishmania major [10]; read-out: GI) [%]	inhibition at 10 µM (Leishmania major [11]) [%]	inhibition at 1 µM (Leishmania major [12]) [%]	inhibition at 0.1 µM (Leishmania major [13]) [%]	inhibition at 100 µM (Leishmania major [10]) [%]	inhibition (Cholinesterase) [%]
Nn1c(S)nnc1-c1ccncc1	13.5	49.6	4.43	48.3	45.1	42.1	39.6	51.5	47.4	43.4	40.4	39.5	36.7	33.6	30.9		
c1coc(-c2nn3c(-c4ccncc4)nnc3s2)c1	12.4	61.6	3.24	50.9	48.2	44.9	41	67.9	63.8	60.9	56		77.2	75.8	71.5	81.2	
CC[C@]1(O)C[C@H]2CN(CCc3c([nH]c4ccccc34)[C@@](C(=O)OC)(c3cc4c(cc3OC)N(C=O)[C@H]3[C@@](O)(C(=O)OC)[C@H](OC(C)=O)[C@]5(CC)C=CCN6CC[C@]43[C@@H]65)C2)C1 [VINCRISTINE]				74.5	72.6	70.9	69.8	74.5	72.6	70.9	69.8						
Oc1ccc(OCc2nn3c(-c4ccncc4)nnc3s2)cc1	15.6	39.1	5.61	60.5	56.2	53.7	51.6	63.7	60.9	56.3	52.6		45.3	41.9	37.2	48	
O=[N+]([O-])c1cccc(C2=Nn3c(nnc3-c3ccncc3)SC2)c1	28	16.6	3.59	67.1	62.5	55.1	48.2	69.4	65.5	62.1	57.9		59.6	57.5	54.6	63.1	
Fc1ccc(-c2nn3c(-c4ccncc4)nnc3s2)cc1Cl	30.2		2.01	51.4	46.3	43.6	40.9	53.7	50.9	46.6	43.6		54.3	51.6	47.7	56.7	14.4
Fc1cc(Cl)ccc1-c1nn2c(-c3ccncc3)nnc2s1	21.3	9.57	0.92	55.6	51.6	47.2	44.4	85.5	80.9	77.8	73.7		49.5	46.2	42.5	52.5	
Fc1cccc(C2=Nn3c(nnc3-c3ccncc3)SC2)c1	18.6		9.83	64.3	61.2	56.9	54.6	78.6	75.6	72.3	69.6		49.6	46.1	44.9	52.3	38.7
c1ccc2c(C3=Nn4c(nnc4-c4ccncc4)SC3)cccc2c1	13.7	52.8	4.45	69.2	64.7	60.7	53.3	68.2	63.7	59.9	55.2		52.9	49	47.3	55.6	
CN(C)C(=O)Oc1cccc([N+](C)(C)C)c1 [NEOSTIGMINE]	14.2	26.1															
Cc1ccccc1OCc1nn2c(-c3ccncc3)nnc2s1	41.5	51.3	3.08	62.1	56.5	54.9	51.2	59.2	56.8	53.2	50.5		68.9	65.5	62.1	71.4	
C[C@@H]1[C@H](O)[C@@H](C)/C=C/C=C/C=C/C=C/C=C/C=C/C=C/[C@H](O[C@@H]2O[C@H](C)[C@@H](O)[C@H](N)[C@@H]2O)C[C@@H]2O[C@](O)(C[C@@H](O)C[C@@H](O)[C@H](O)CC[C@@H](O)C[C@@H](O)CC(=O)O[C@H]1C)C[C@H](O)[C@H]2C(=O)O [AMPHOTERICIN B]													76.3	74.8	69.9	79.8	
